According to ChEMBL document CHEMBL1121614, “Synthesis and antiallergy activity of 4-oxopyrano[3,2-b]indoles” (1980):
The source made the active and inactive calls. The calls are words filed in the database; no cut-off is given here.

Each compound was assayed on Rattus norvegicus (assay: The compound was tested for inhibition of rat passive cutaneous anaphylaxis at 1 mg/kg dose after iv administration). Conditions: not given.
Format: functional
Procedure, shortened: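 Rat PCA by the iv route. Antiserum dilutions were injected intradermally on the back 48 h before iv challenge with 1 mg ovalbumin in 1 mL saline plus 0.25% Evans blue. Compound was dissolved, if needed, in slight molar excess NaHCO3 and diluted into the antigen solution. Wheal diameter was read at 30 min and extrapolated to zero antiserum by least squares. Groups of five.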
O=C(O)c1cc(=O)c2c(o1)c1ccccc1n2-c1ccccc1 gave an inhibition in vivo at 1 mg/kg of 100%. With CCn1c2ccccc2c2oc(C(=O)O)cc(=O)c21 the inhibition in vivo at 1 mg/kg was 100%.

The compounds below were run on Rattus norvegicus (assay: Inhibition of rat passive cutaneous anaphylaxis at 1.0 mg/kg dose after intraperitoneal administration). Conditions: ip.
Format: functional
Procedure, shortened: (§1)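 Rats were sensitized by intradermal injection of antiserum dilutions at several back sites. Drug was suspended in 1% gum tragacanth in saline and given po or ip 10–15 min before challenge with iv ovalbumin (1 mg in 1 mL saline with 0.25% Evans blue). At 30 min the wheal's mean orthogonal diameter was measured. Diameter was plotted against antiserum level and extrapolated to zero. Five rats per group.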
In the case of Cn1c2ccccc2c2oc(C(=O)Nc3nn[nH]n3)cc(=O)c21, the inhibition in vivo at 1 mg/kg is reported as 28%. With Cn1c2ccc([N+](=O)[O-])cc2c2oc(C(=O)O)cc(=O)c21 the inhibition in vivo at 1 mg/kg was 1%. With O=C(O)c1cc(=O)c2c(o1)c1ccccc1n2-c1ccccc1 the inhibition in vivo at 1 mg/kg was 13%. Cc1ccc2c(c1)c1oc(C(=O)Nc3nn[nH]n3)cc(=O)c1n2C was tested, and the inhibition in vivo at 1 mg/kg was 33%. Compound Cn1c2ccccc2c2oc(-c3nn[nH]n3)cc(=O)c21 has an inhibition in vivo at 1 mg/kg of 87%. O=C1c2ccccc2S(=O)(=O)c2cc(-c3nn[nH]n3)ccc21 [DOXANTRAZOLE] gave an inhibition in vivo at 1 mg/kg of 33%. For Cc1ccc2c(c1)c1oc(-c3nn[nH]n3)cc(=O)c1n2C, the inhibition in vivo at 1 mg/kg was 25%. With CCn1c2ccccc2c2oc(C(=O)Nc3nn[nH]n3)cc(=O)c21 the inhibition in vivo at 1 mg/kg was 12%. Compound Cn1c2ccccc2c2oc(C(=O)O)cc(=O)c21 has an inhibition in vivo at 1 mg/kg of 30%. Cc1ccc2c(c1)c1oc(C(=O)O)cc(=O)c1n2C showed an inhibition in vivo at 1 mg/kg of 18%. With O=c1cc(-c2nn[nH]n2)oc2c3ccccc3n(-c3ccccc3)c12 the inhibition in vivo at 1 mg/kg was 61%. Cn1c2ccc(Cl)cc2c2oc(-c3nn[nH]n3)cc(=O)c21 gave an inhibition in vivo at 1 mg/kg of 46%. Compound CCn1c2ccccc2c2oc(-c3nn[nH]n3)cc(=O)c21 has an inhibition in vivo at 1 mg/kg of 100%. CCn1c2ccccc2c2oc(C(=O)O)cc(=O)c21 showed an inhibition in vivo at 1 mg/kg of 0%. Cn1c2ccc(Cl)cc2c2oc(C(=O)Nc3nn[nH]n3)cc(=O)c21 was tested, and the inhibition in vivo at 1 mg/kg was 38%. Work on Cn1c2ccc([N+](=O)[O-])cc2c2oc(C(=O)Nc3nn[nH]n3)cc(=O)c21 yielded an inhibition in vivo at 1 mg/kg of 42%.

What follows are compounds tested on Rattus norvegicus (assay: The compound was tested for inhibition of rat passive cutaneous anaphylaxis at 1.0 mg/kg dose after peroral administration). Conditions: route oral.
Format: functional
Procedure, shortened: as §1
Work on Cn1c2ccc([N+](=O)[O-])cc2c2oc(C(=O)Nc3nn[nH]n3)cc(=O)c21 yielded an inhibition in vivo at 1 mg/kg of 15%.

Each compound was assayed on Rattus norvegicus (assay: The compound was tested for inhibition of rat passive cutaneous anaphylaxis at 10 mg/kg dose after intraperitoneal administration). Conditions: ip.
Format: functional
O=C1c2ccccc2S(=O)(=O)c2cc(-c3nn[nH]n3)ccc21 [DOXANTRAZOLE] was tested, and the inhibition in vivo at 10 mg/kg was 97%. In the case of O=C(O)c1cc(=O)c2c(OCC(O)COc3cccc4oc(C(=O)O)cc(=O)c34)cccc2o1 [CROMOLYN SODIUM], the inhibition in vivo at 10 mg/kg is reported as 89%.

What follows are compounds tested on Rattus norvegicus (assay: The compound was tested for inhibition of rat passive cutaneous anaphylaxis at 2.0 mg/kg dose after intraperitoneal administration). Conditions: ip.
Format: functional
For O=C(O)c1cc(=O)c2c(OCC(O)COc3cccc4oc(C(=O)O)cc(=O)c34)cccc2o1 [CROMOLYN SODIUM], the inhibition in vivo at 2 mg/kg was 50%.

What follows are compounds tested on Rattus norvegicus (assay: The compound was tested for inhibition of rat passive cutaneous anaphylaxis at 2.0 mg/kg dose after peroral administration). Conditions: route oral.
Format: functional
Procedure, shortened: as §1
Compound O=C(O)c1cc(=O)c2c(o1)c1ccccc1n2-c1ccccc1 has an inhibition in vivo at 2 mg/kg of 0%. Compound Cc1ccc2c(c1)c1oc(C(=O)O)cc(=O)c1n2C has an inhibition in vivo at 2 mg/kg of 11%. CCn1c2ccccc2c2oc(C(=O)O)cc(=O)c21 gave an inhibition in vivo at 2 mg/kg of 22%.

These compounds were tested on Rattus norvegicus (assay: Inhibition of rat passive cutaneous anaphylaxis at 5.0 mg/kg dose after intraperitoneal administration). Conditions: ip.
Format: functional
Procedure, shortened: as §1
Cn1c2ccccc2c2oc(C(=O)Nc3nn[nH]n3)cc(=O)c21 showed an inhibition in vivo at 5 mg/kg of 100%. With Cn1c2ccc([N+](=O)[O-])cc2c2oc(C(=O)O)cc(=O)c21 the inhibition in vivo at 5 mg/kg was 100%. Cc1ccc2c(c1)c1oc(C(=O)Nc3nn[nH]n3)cc(=O)c1n2C was tested, and the inhibition in vivo at 5 mg/kg was 100%. Cn1c2ccccc2c2oc(-c3nn[nH]n3)cc(=O)c21 gave an inhibition in vivo at 5 mg/kg of 100%. Work on Cc1ccc2c(c1)c1oc(-c3nn[nH]n3)cc(=O)c1n2C yielded an inhibition in vivo at 5 mg/kg of 100%. In the case of CCn1c2ccccc2c2oc(C(=O)Nc3nn[nH]n3)cc(=O)c21, the inhibition in vivo at 5 mg/kg is reported as 100%. Work on Cn1c2c([N+](=O)[O-])cc([N+](=O)[O-])cc2c2oc(C(=O)O)cc(=O)c21 yielded an inhibition in vivo at 5 mg/kg of 0%. With Cn1c2ccccc2c2oc(C(=O)O)cc(=O)c21 the inhibition in vivo at 5 mg/kg was 100%. Work on Cn1c2ccc(Cl)cc2c2oc(C(=O)O)cc(=O)c21 yielded an inhibition in vivo at 5 mg/kg of 23%. For O=c1cc(-c2nn[nH]n2)oc2c3ccccc3n(-c3ccccc3)c12, the inhibition in vivo at 5 mg/kg was 100%. Work on Cn1c2ccc(Cl)cc2c2oc(-c3nn[nH]n3)cc(=O)c21 yielded an inhibition in vivo at 5 mg/kg of 100%. For CCn1c2ccccc2c2oc(-c3nn[nH]n3)cc(=O)c21, the inhibition in vivo at 5 mg/kg was 100%. Work on Cn1c2c([N+](=O)[O-])cc([N+](=O)[O-])cc2c2oc(C(=O)Nc3nn[nH]n3)cc(=O)c21 yielded an inhibition in vivo at 5 mg/kg of 48%. Work on O=C(Nc1nn[nH]n1)c1cc(=O)c2c(o1)c1ccccc1n2-c1ccccc1 yielded an inhibition in vivo at 5 mg/kg of 0%. With Cn1c2ccc(Cl)cc2c2oc(C(=O)Nc3nn[nH]n3)cc(=O)c21 the inhibition in vivo at 5 mg/kg was 100%. In the case of Cn1c2ccc([N+](=O)[O-])cc2c2oc(C(=O)Nc3nn[nH]n3)cc(=O)c21, the inhibition in vivo at 5 mg/kg is reported as 100%.

These compounds were tested on Rattus norvegicus (assay: Inhibition of rat passive cutaneous anaphylaxis at 5.0 mg/kg dose after peroral administration). Conditions: route oral.
Format: functional
Procedure, shortened: as §1
Cn1c2ccccc2c2oc(C(=O)Nc3nn[nH]n3)cc(=O)c21 gave an inhibition in vivo at 5 mg/kg of 0%. Compound Cn1c2ccc([N+](=O)[O-])cc2c2oc(C(=O)O)cc(=O)c21 has an inhibition in vivo at 5 mg/kg of 0%. Cc1ccc2c(c1)c1oc(C(=O)Nc3nn[nH]n3)cc(=O)c1n2C showed an inhibition in vivo at 5 mg/kg of 0%. Cn1c2ccccc2c2oc(-c3nn[nH]n3)cc(=O)c21 showed an inhibition in vivo at 5 mg/kg of 39%. Work on O=C1c2ccccc2S(=O)(=O)c2cc(-c3nn[nH]n3)ccc21 [DOXANTRAZOLE] yielded an inhibition in vivo at 5 mg/kg of 50%. Cc1ccc2c(c1)c1oc(-c3nn[nH]n3)cc(=O)c1n2C gave an inhibition in vivo at 5 mg/kg of 56%. With CCn1c2ccccc2c2oc(C(=O)Nc3nn[nH]n3)cc(=O)c21 the inhibition in vivo at 5 mg/kg was 1%. Work on Cn1c2c([N+](=O)[O-])cc([N+](=O)[O-])cc2c2oc(C(=O)O)cc(=O)c21 yielded an inhibition in vivo at 5 mg/kg of 0%. Cn1c2ccccc2c2oc(C(=O)O)cc(=O)c21 gave an inhibition in vivo at 5 mg/kg of 96%. Work on Cn1c2ccc(Cl)cc2c2oc(C(=O)O)cc(=O)c21 yielded an inhibition in vivo at 5 mg/kg of 2%. O=c1cc(-c2nn[nH]n2)oc2c3ccccc3n(-c3ccccc3)c12 showed an inhibition in vivo at 5 mg/kg of 32%. With Cn1c2ccc(Cl)cc2c2oc(-c3nn[nH]n3)cc(=O)c21 the inhibition in vivo at 5 mg/kg was 33%. With CCn1c2ccccc2c2oc(-c3nn[nH]n3)cc(=O)c21 the inhibition in vivo at 5 mg/kg was 70%. O=C(Nc1nn[nH]n1)c1cc(=O)c2c(o1)c1ccccc1n2-c1ccccc1 was tested, and the inhibition in vivo at 5 mg/kg was 7%. Work on Cn1c2ccc(Cl)cc2c2oc(C(=O)Nc3nn[nH]n3)cc(=O)c21 yielded an inhibition in vivo at 5 mg/kg of 6%.

Each compound was assayed on Rattus norvegicus (assay: The compound was tested for inhibition of rat passive cutaneous anaphylaxis at 5.0 mg/kg dose after peroral administration; O means inactive). Conditions: not given.
Format: functional, organism-based
Set-up: dose 5 mg/kg
Procedure, shortened: as §1
In the case of O=C(O)c1cc(=O)c2c(OCC(O)COc3cccc4oc(C(=O)O)cc(=O)c34)cccc2o1 [CROMOLYN SODIUM], the inhibition is reported as “inactive”.
